Measurements as given in paper PMC4410353 (Journal of nuclear medicine : official publication, Society …, 2009).

Assay: 3-T MRI of gadofluorine M uptake in atherosclerotic-like lesions
Type: in vivo, rabbit
Details: T1-weighted MRI 1 h after i.v. 0.5 μmol/kg
Outline: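 Rabbits had right femoral artery injury by air desiccation, then balloon angioplasty. The contralateral uninjured femoral artery served as control. Rabbits were imaged at 4–6 wk post-desiccation (n = 9), 3 wk post-angioplasty (n = 6) and 4 wk later (n = 4). 3-T T1-weighted turbo-spin-echo imaging (TR/TE 600/12 ms) was run 1 h after i.v. non-receptor-specific plaque-targeting contrast agent.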

For `CC(C(=O)NCC(=O)NCCCC[C@H](NC(=O)CO[C@H]1O[C@H](CO)[C@@H](O)[C@H](O)[C@@H]1O)C(=O)N1CCN(S(=O)(=O)C(F)(F)C(F)(F)C(F)(F)C(F)(F)C(F)(F)C(F)(F)C(F)(F)C(F)(F)F)CC1)N1CCN(CC(=O)O)CCN(CC(=O)O)CCN(CC(=O)O)CC1` (some centres unmarked) [gadofluorine M], which “MRI uptake in control arteries” value is on record?
Its value is “no gadofluorine M uptake”.

What about the “MRI signal / uptake in injured vessels” value (all rabbits at all TPs) of the same compound?
Its value is “increased signal”.
